High-throughput results as filed in PubChem.
This is a sample that favours compounds with a hit; in the whole collection about 2.6% have one here.
SIAE primary – blocks human sialic acid acetylesterase; Q9HAT2; SIAE FP-Rh probe binding, fluorescence polarization; AID 1053197; 0.69% of 370,000 active; inhibition, % at 9.66 µM;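 active means inhibition above a cutoff: mean of compounds within the control limits plus 3 SD of those, cut at about 17% in these data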
PRMT1 FP inh – inhibitors of human PRMT1; 1.3% of 370,000 active; Q99873; recombinant PRMT1, activity-based probe fluorescence polarization; inhibition, % at 2.79 µM;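 active means inhibition above about 21% made by adding two undisclosed values, limit read from the data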
mABHD4 FP – inhibitors of mouse ABHD4; Q8VD66; purified mABHD4, FP-Rh probe fluorescence polarization; inhibition, % at 8.92 µM; 0.54% of 370,000 active; AID 720543;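 active means inhibition exceeding the mean over every tested compound plus 3 SD, cut at about 30% in these data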
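Assay system: wild-type mouse ABHD4 protein; compound: single nominal dose of 8.92 µM, 0.89% DMSO final; schedule: 45 min + 60 min at 25 °C; measured by: FP readout, ex 525 nm / em 598 nm; evaluation: % inhibition of FP-Rh probe binding versus controls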
TCR-CD3 inh – blocks the human TCR-CD3 interaction; inhibition, % at 9.4 µM; 0.37% of 360,000 active; TAMRA-labeled TCR probe fluorescence, biochemical;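 further: recombinant mutant TCR 2C K166C tagged with TAMRA read by polarization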
HTRA1 inhibitor – blocks human HTRA1 serine peptidase | recombinant HTRA1, FP-rhodamine activity-based probe, fluorescence polarization | inhibition, % at 5.96 µM | 0.5% of 340,000 active | AID 504803; in the data active means inhibition above about 36%
Target sequence (Q92743 whole entry, looked up): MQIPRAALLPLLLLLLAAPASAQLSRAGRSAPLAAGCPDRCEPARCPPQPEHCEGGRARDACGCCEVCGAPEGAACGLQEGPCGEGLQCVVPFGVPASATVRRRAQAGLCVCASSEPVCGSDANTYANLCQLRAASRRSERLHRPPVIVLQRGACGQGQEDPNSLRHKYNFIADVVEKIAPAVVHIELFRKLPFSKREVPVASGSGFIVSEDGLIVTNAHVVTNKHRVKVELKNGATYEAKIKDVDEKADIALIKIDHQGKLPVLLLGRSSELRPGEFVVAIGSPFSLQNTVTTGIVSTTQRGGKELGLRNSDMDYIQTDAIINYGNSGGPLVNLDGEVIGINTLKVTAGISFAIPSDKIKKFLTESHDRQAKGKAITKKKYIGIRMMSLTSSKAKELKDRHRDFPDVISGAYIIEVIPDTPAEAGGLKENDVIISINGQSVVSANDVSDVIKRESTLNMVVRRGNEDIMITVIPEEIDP
HTRA1 conf – HTRA1 (human) inhibition, confirmation; AID 540248; recombinant HTRA1, FP-rhodamine activity-based probe, fluorescence polarization; shares compounds with HTRA1 inhibitor; 66% of 1,600 active; inhibition, % at 5.96 µM;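 active means mean inhibition over three repeats above a set limit taken from the earlier primary screen, cut at about 37% in these data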;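 further: inhibitors block probe binding so polarization drops and inhibition rises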
BSA probe FL – counter-screen for TCR-CD3 interaction inhibitors: BSA probe; shares compounds with TCR-CD3 inh; AID 652035; inhibition, % at 9.4 µM; TAMRA-labeled BSA probe fluorescence counterscreen; 10% of 1,200 active; in the data active means inhibition above about 23%
TCR-CD3 conf – confirmation of human TCR-CD3 interaction inhibitors; shares compounds with TCR-CD3 inh; TAMRA-labeled TCR probe fluorescence binding assay; inhibition, % at 9.4 µM; 48% of 1,200 active
PRMT1 confirm – confirmation of human PRMT1 inhibitors; AID 687036; recombinant His-PRMT1, activity-based probe fluorescence polarization; shares compounds with PRMT1 FP inh; inhibition, % at 2.79 µM; 42% of 3,300 active;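 active means mean inhibition across replicates above the hit cutoff derived for the earlier primary screen, cut at about 22% in these data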
mABHD4 conf – ABHD4 (mouse) inhibition, FP confirmation | shares compounds with mABHD4 FP | 55% of 1,800 active | inhibition, % at 8.92 µM | purified mABHD4, FP-Rh probe fluorescence polarization;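 active means mean inhibition across replicates above the hit cutoff set in the primary screen, cut at about 30% in these data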
Of the large screens only hits and unclear results are named; the others gave an inactive call (follow-up assays come after a bar, where shown). Unless noted, no stated cut-off is given here; in the data, active means inhibition above about 19%; inactive means the rest.

CN(Cc1cc(Cl)cc(Cl)c1O)Cc1c(O)ccc2ccccc12	mABHD4 FP 30, HTRA1 inhibitor 52 | HTRA1 conf 62 | mABHD4 conf inactive
O=C1c2ccccc2-c2onc3c(N4CCN(CCO)CC4)cc(N4CCN(C(=O)c5ccco5)CC4)c1c23	mABHD4 FP 35, HTRA1 inhibitor 67 | HTRA1 conf 72 | mABHD4 conf 43
COc1cccc2c1C(=O)c1c(O)c3c(c(O)c1C2=O)C[C@](O)(C(C)=O)C[C@H]3O[C@@H]1C[C@@H](N)[C@@H](O)[C@@H](C)O1	SIAE primary 57, PRMT1 FP inh active, mABHD4 FP 68, TCR-CD3 inh 163, HTRA1 inhibitor 68 | HTRA1 conf 72 | BSA probe FL 179 | TCR-CD3 conf 148 | PRMT1 confirm 149 | mABHD4 conf 61
CN(C)c1cccc2c1C(=O)c1ccccc1C2=O	none
O=C1CC(O)C(Cc2ccccc2)N1 (stereo unspecified)	none (no result: HTRA1 inhibitor)
O=c1cc(-c2ccc(O)c(O)c2)oc2c1ccc1ccccc12	mABHD4 FP 34, TCR-CD3 inh 40, HTRA1 inhibitor 66 | HTRA1 conf 74 | BSA probe FL inactive | TCR-CD3 conf 75 | mABHD4 conf 31
Nc1ncnc(N)c1N=Nc1ccccc1	none
CCN1/C(=C\C=C2\C(=O)N(C)C(=S)N2C)Sc2ccccc21	none
Oc1c(C=C2N=c3ccccc3=N2)sc(=S)n1-c1ccc2ccccc2c1	none
C=CCOc1ccc(/C=C/C(=O)OCc2csc(CC(=O)Nc3ccccc3C)n2)cc1	none
CN(C)c1ccc(N/C=C/C(=O)c2ccco2)cc1	PRMT1 FP inh 21, mABHD4 FP 44, HTRA1 inhibitor 47 | HTRA1 conf inactive | mABHD4 conf inactive
CCCCCCCCCCCCCCCC[n+]1ccccc1	mABHD4 FP 54, HTRA1 inhibitor 70 | HTRA1 conf 77 | mABHD4 conf 50
O=C(O)CSc1nnc(C2CC2)n1-c1ccccc1	none
Cc1cccc2sc(NNC(=O)c3cc(=O)c4ccccc4o3)nc12	mABHD4 FP 30, HTRA1 inhibitor 38 | HTRA1 conf 64 | mABHD4 conf 44
Cc1ccc(CNC(=O)c2cccc3c2C(=O)c2ccc(N4CCCCC4)cc2S3(=O)=O)cc1	none
O=C(c1ccncc1)c1ccc(N2CCN(C3CC(=O)N(Cc4cccs4)C3=O)CC2)cc1 (stereo unspecified)	none
Cn1c(Nc2ccccc2)nc2ccccc21	none
CCOc1ccc2noc3c2c1C(=O)c1ccccc1-3	SIAE primary 17, PRMT1 FP inh 150, mABHD4 FP 58, HTRA1 inhibitor 49 | HTRA1 conf inactive | mABHD4 conf inactive
Cc1nn(C2CCS(=O)(=O)C2)c(C)c1CN(C)C(=O)c1ccc(F)cc1 (stereo unspecified)	none
CCNc1ccc(Br)cc(C(=O)/C=C/c2ccc3c(c2)OCO3)c1=O	PRMT1 FP inh 38, mABHD4 FP 38, HTRA1 inhibitor 52 | HTRA1 conf inactive | mABHD4 conf 45
Fc1cccc(Cl)c1C1Nc2cccc3cccc(c23)N1	PRMT1 FP inh 33, mABHD4 FP 57, HTRA1 inhibitor 50 | HTRA1 conf inactive | PRMT1 confirm 27 | mABHD4 conf 48
COCCCNC(=O)c1ccc2sc(C3=C[C@@H](O)[C@@H](O)[C@@H](CO)O3)nc2c1	none (no result: HTRA1 inhibitor)
CC1=CC(C)(C)Nc2ccc(Cc3ccc4c(c3)C(C)=CC(C)(C)N4)cc21	mABHD4 FP 31, HTRA1 inhibitor 51 | HTRA1 conf 37 | mABHD4 conf 33
COC(=O)c1ccc2nc(-c3ccc(F)cc3)c(Cc3cccc(F)c3)n2c1	none (no result: HTRA1 inhibitor)
O=c1oc(-c2ccc(O)c(O)c2)cc2cc(O)cc(O)c12	mABHD4 FP 51, HTRA1 inhibitor 56 | HTRA1 conf 124 | mABHD4 conf 36
CCOC(=O)c1ccc(CC(=O)c2ccc(O)c(O)c2O)o1	PRMT1 FP inh 43, mABHD4 FP 31, TCR-CD3 inh 21, HTRA1 inhibitor 53 | HTRA1 conf 82 | BSA probe FL inactive | TCR-CD3 conf 21 | PRMT1 confirm inactive | mABHD4 conf inactive
NNc1nc(C(F)(F)F)nc2ccccc12	none
CCCCCCCCCCCCCCCC[n+]1ccc(C(N)=O)cc1	mABHD4 FP 41, HTRA1 inhibitor 73 | HTRA1 conf 76 | mABHD4 conf 88
O=c1oc(-c2ccc(O)c(O)c2)cc2cccc(O)c12	mABHD4 FP 35, HTRA1 inhibitor 62 | HTRA1 conf 68 | mABHD4 conf 34
CNc1ccc(Br)cc(C(=O)/C=C/c2cccc(OC)c2)c1=O	PRMT1 FP inh 27, mABHD4 FP 37, HTRA1 inhibitor 40 | HTRA1 conf inactive | mABHD4 conf 43
CCC(c1nnc(SCC(=O)Nc2cc(S(C)(=O)=O)ccc2Cl)n1Cc1ccccc1)N(C)C (stereo unspecified)	none
CC(C)(C)OC(=O)N1CCC[C@H]1C(=O)NCc1ccc(F)cc1F	none (no result: HTRA1 inhibitor)
O=C1CCCC(=O)N1c1ccc(O)cc1	none
C=C1[C@@H](CCO)N(S(=O)C(C)(C)C)C[C@@H]1C (stereo partly specified)	none (no result: HTRA1 inhibitor)
COc1ccc(NC(=S)N2CCN(c3ccc4c(c3)C3CCN(C(=O)OCc5ccccc5)C4C3)CC2)c(OC)c1 (stereo unspecified)	none (no result: HTRA1 inhibitor)
CC1CCN(c2nc3c(c(=O)[nH]c(=O)n3C)n2Cc2ccccc2)CC1	none
CNc1ccc(Br)cc(C(=O)/C=C/c2ccc(Cl)cc2Cl)c1=O	PRMT1 FP inh 22, mABHD4 FP 33, HTRA1 inhibitor 64 | HTRA1 conf 48 | mABHD4 conf 57
CSC1=N/C(=C\c2ccc(C)s2)C(=O)S1	none
Clc1cccc(Cl)c1C1Nc2cccc3cccc(c23)N1	PRMT1 FP inh 31, mABHD4 FP 72, HTRA1 inhibitor 70 | HTRA1 conf inactive | mABHD4 conf 48
Nc1ccc2ccccc2c1N=Nc1ccccc1	mABHD4 FP 39, HTRA1 inhibitor 59 | HTRA1 conf 53 | mABHD4 conf 39
Cc1ccccc1-c1ccc2c(c1)[C@@H]1C[C@H](N(C)S(=O)(=O)c3ccc(Cl)cc3)[C@H]([C@H](C)O)CN1CC2	none (no result: HTRA1 inhibitor)
CCCCCCCCCCCCCCCC[n+]1cccc(C(=O)N(CC)CC)c1	mABHD4 FP 43, HTRA1 inhibitor 58 | HTRA1 conf 65 | mABHD4 conf 48
COc1ccc(C(=O)OCC(=O)N2CCCCCC2)cc1S(=O)(=O)N1CCOCC1	none
